PTPN22 act – LYP phosphatase activators, primary screen, biochemical, DiFMUP fluorescence, 2 µM; Tyrosine-protein phosphatase non-receptor type 22 (Homo sapiens), Q9Y2R2; recombinant LYP; 0 = plate median, 100 = signal doubled; activation, % at 2 µM; hit rate 0.11% among 96,000; AID 697, 2007;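 active means activation at 2 µM above a set limit, the mean plus 5 SD, cut at about 37% in these data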
PTPN22 inh 2 – PTPN22 phosphatase inhibitors, primary screen, biochemical, DiFMUP fluorescence, 2 µM. hit rate 0.21% among 96,000. AID 640, 2007. recombinant LYP catalytic domain. inhibition, % at 2 µM. Tyrosine-protein phosphatase non-receptor type 22 (Homo sapiens), Q9Y2R2;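 active means inhibition at 2 µM at or above a set limit, the screen mean plus 3 SD, cut at about 24% in these data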
HIV Rev-RRE inh – HIV-1 Rev-RRE binding inhibitors, primary screen, biochemical, FRET, protein-RNA interaction; AID 704, 2007; hit rate 0.79% among 97,000; inhibition, % at 8 µM; Rev peptide-RRE RNA binding;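 active means inhibition above the screen-wide mean plus 3 SD, cut at about 35% in these data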
Target sequence (P05866 whole entry, looked up): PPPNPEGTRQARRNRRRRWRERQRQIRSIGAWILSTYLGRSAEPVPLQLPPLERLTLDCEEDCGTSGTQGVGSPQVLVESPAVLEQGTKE
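Material: labelled RRE RNA duplex and labelled Rev peptide / Buffer or medium: HEPES pH 7.5 salt buffer with EDTA / Compound dosing: single point, 8 µM final nominal compound concentration / Benchmarks: DMSO low control, neomycin B high control / Timing: 5 min preincubation and 15 min binding, 25 °C / Technique: FRET fluorescence readout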
PLK1 PBD inh – Plk1 polo box domain binding inhibitors, primary screen, biochemical, fluorescence polarization; Plk1 PBD phosphopeptide binding; inhibition, %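 (tested at about 20 µM)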; hit rate 0.13% among 97,000; in the data active means inhibition above about 34%, passing the limit was not always enough
PLK1 kinase inh – human PLK1 kinase inhibitors, primary screen, biochemical, TR-FRET | hit rate 0.53% among 97,000 | recombinant PLK1 kinase, TR-FRET peptide phosphorylation | inhibition, % at 10 µM | AID 619, 2007 | Serine/threonine-protein kinase PLK1 (Homo sapiens), P53350;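 active means inhibition of 50% or more in the single-concentration screen; inactive means inhibition below 50%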
EphB4 antag – EphB4-ephrin-B2 interaction antagonists, primary screen, biochemical, TNYL-RAW peptide probe, fluorescence polarization | Ephrin type-B receptor 4 (Homo sapiens), P54760 | EphB4 LBD / TNYL-RAW-Alexa532 peptide | inhibition, % at 7 µM | hit rate 0.15% among 97,000 | AID 720, 2007;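 active means inhibition above the screen-wide mean inhibition plus 3 SD, cut at about 15% in these data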
A number is an active result; n = inactive; x = no result shown; [ ] = remark or other dose. An excerpt weighted towards active compounds, which were near 2% of everything screened.

SMILES	PTPN22 act	PTPN22 inh 2	HIV Rev-RRE inh	PLK1 PBD inh	PLK1 kinase inh	EphB4 antag
C=CCn1c(C)c(C(C)=O)c(N2CCN(c3ccccc3)CC2)nc1=S	n	n	82[fluorescence artefact?]	n	n	n
CCOC(=O)NC(=O)CSc1nc(C)cc(C(F)(F)F)c1C#N	n	n	41.6	n	n	n
Cc1cc(NS(=O)(=O)c2ccc(Cl)cc2)nn1CC(=O)NCc1ccco1	n	n	n	n	n	n
Cc1nc(SCC(=O)Nc2ccc(C)c(F)c2)c2oc3ccccc3c2n1	n	n	n	n	n	n
Cc1nnc(N(Cc2ccco2)C(=O)c2ccc(C#N)cc2)s1	n	26.9	n	n	n	n
CCOC(=O)c1sc(/N=C/c2c(C)[nH]n(-c3ccccc3)c2=O)c(C#N)c1C	n	n	70	n	n	n
CCCCNc1c2c3c(cccc3n(C)c1=O)C(=O)c1ccccc1-2	n	n	142.0[fluorescence artefact?]	n	n	n
Cc1ccc(-c2nnc(SCC(=O)Nc3nccs3)n2N)cc1	n	n	n	n	62.6	n
COc1ccc(C2C(C#N)=C(N)Oc3cc4c(cc32)OCO4)cc1 (stereo not given)	n	n	n	n	n	n
COc1ccc(CNC(=O)C(C#N)c2nc3ccccc3nc2N2CCN(C)CC2)cc1 (stereo not given)	n	n	n	n	n	n
Cc1cc(NC(=O)CSc2nnc(-c3ccccc3)n2Cc2ccco2)no1	n	n	n	n	n	n
Cc1cccc(-c2c3c(=O)n(C)c(=O)n(C)c3c3nnc4ccccc4n23)c1	n	n	49	n	n	n
O=C(Nc1ccc2oc(-c3ccc4ccccc4c3)nc2c1)c1ccc2c(c1)OCCO2	n	31.1	n	n	n	n
CN(Cc1ccccc1)c1oc(COc2ccccc2F)nc1C#N	x	x	n	n	69.2	n
C=CCNC(=S)NNC(=O)c1cccn(Cc2cccc(Cl)c2)c1=O	n	56.0	n	n	n	n
COc1ccc(C2C(C(=O)c3cccs3)=C(O)C(=O)N2c2nncs2)cc1 (stereo not given)	n	n	102.0[fluorescence artefact?]	n	n	n
CCN1C=C(Cc2ccc(OC)cc2)C2=C(C1)C(c1ccc(OC)cc1)C(C#N)=C(N)O2 (stereo not given)	n	n	40	n	n	n
Cc1ccc(Nc2cc(C)nn2-c2nc(C)cc(C)n2)cc1	n	n	n	n	n	n
CC1CCN(C(=O)Cn2c(SCC(=O)Nc3nccs3)nc3ccccc32)CC1	n	n	n	n	61.0	n
Cc1ccc(NC(=O)C2CCCN2S(=O)(=O)c2ccc3c(c2)CCC(=O)N3)cc1Cl (stereo not given)	x	x	n	n	67	n
CN1C(=O)c2cccc(NCCCCCCN3C(=O)c4ccccc4C3=O)c2C1=O	n	n	n	n	n	n
C=CCOc1cccc(C2C(C(=O)c3ccc(C)o3)=C(O)C(=O)N2Cc2ccncc2)c1 (stereo not given)	n	n	n	n	n	n
O=C(Cc1cnn(-c2ccccc2)c1)c1ccc(O)c(O)c1O	n	29	n	n	n	n
Oc1ccc(/C=N/Nc2cc(N3CCOCC3)nc(N3CCOCC3)n2)cc1	n	n	n	n	n	n
COc1ccc(Cl)cc1S(=O)(=O)N1CCN=C1C	x	x	n	n	64.2	n
SMILES	PTPN22 act	PTPN22 inh 2	HIV Rev-RRE inh	PLK1 PBD inh	PLK1 kinase inh	EphB4 antag
CC1CCCCN1C(=O)Cn1nnc(-c2cccnc2)n1 (stereo not given)	n	n	37.8	n	n	n
CCCCSc1nc(N)c(C#N)c(-c2cccs2)c1C#N	n	n	n	n	n	n
COC(=O)c1n[nH]c2ccccc12	n	n	n	n	n	n
Cn1c(NCCc2ccccc2)cc(=O)n(C)c1=O	n	n	n	n	n	n
O=C(c1ccccn1)N(Cc1ccco1)C1(C(=O)NC2CCCCC2)CCCCC1	n	n	n	n	n	n
O=C(NNC(=O)c1ccc2ccccc2c1O)c1ccccc1Cl	n	24.3	n	n	n	n
COc1ccc(-c2onc3ccc(Cl)cc23)cc1	n	n	n	n	n	n
Cc1cc(C)nc(NN2C(=O)/C(=C/c3ccc(O)cc3)SC2=S)n1	n	n	58	n	n	n
COc1ccc(NC(=O)CSc2nnc(CNc3ccc(F)cc3)o2)c(OC)c1	n	n	n	n	n	n
